# pIC50: −log10 of the molar value.
# What was measured:
# [1] = Apparent half-life of the terminal disposition phase in C57BL/6 mouse plasma at 22 mg/kg, iv administered as single dose measured 24 hrs by UPLC-MS/MS analysis; type: ADME, organism-based; settings: read-out: t1/2 lambda z (converted)
# Procedure, shortened: (§1)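 21 animals dosed at 0 min, 3 sacrificed at each of 0, 5, 15, 30 min, 1, 4 and 24 h. Plasma was extracted by protein precipitation with phospholipid removal. Brain was weighed, bead-homogenised in 50 mM ammonium formate and extracted in acidified organic solvent. Quantified by UPLC-MS/MS (MRM). Brain ng/g taken as ng/mL. Parameters came from noncompartmental analysis. Kp = AUClast brain/plasma.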
# [2] = Cmax in C57BL/6 mouse plasma at 22 mg/kg, iv administered as single dose measured 24 hrs by UPLC-MS/MS analysis; type: ADME, organism-based; design: dose 22 mg/kg, route intravenous; procedure, shortened: as §1
# [3] = Metabolic stability in mouse plasma assessed as parent compound remaining at 5 uM after 4 hrs by UPLC-MS/MS analysis; type: ADME, cell-free; settings: read-out: Stability
# Procedure, shortened: (§2)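 Compound at 5 μM was incubated in mouse or human plasma at 37 °C with shaking. Sampled at 0, 5, 15, 30, 60, 120 and 240 min and stopped with ice-cold acetonitrile/0.1% formic acid containing internal standard. Supernatants analysed by UPLC-MS/MS for parent remaining. Run in triplicate.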
# Mus musculus [4] = test: Acute toxicity in C57BL/6 mouse assessed as abnormal clinical signs at […], iv administered as single dose measured after 24 hrs post-injection; type: organism-based; settings: in vivo
# [5] = Efflux ratio of apparent permeability in MDCK-WT cells at 10 uM after 1 hr in absence of P-gp inhibitor verapamil by UPLC-MS/MS analysis; settings: dog
# [6] = AUClast in C57BL/6 mouse brain at 22 mg/kg, iv administered as single dose measured 24 hrs by UPLC-MS/MS analysis; type: ADME, organism-based; design: dose 22 mg/kg, route intravenous, time 0 - last; procedure, shortened: as §1
# [7] = AUClast in C57BL/6 mouse plasma at 22 mg/kg, iv administered as single dose measured 24 hrs by UPLC-MS/MS analysis; type: ADME, organism-based; design: dose 22 mg/kg, time 0 - last, route intravenous; procedure, shortened: as §1
# [8] = Metabolic stability in human liver microsomes assessed as parent compound remaining at 1 uM after 60 mins by UPLC-MS/MS analysis; type: ADME, microsome; settings: liver microsomes, read-out: Stability
# Procedure, shortened: (§3)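 Compound at 1 μM with 0.5 mg/mL mouse or human liver microsomes in 100 mM potassium phosphate pH 7.4, 3.3 mM MgCl2, 1 mM NADPH, at 37 °C. Started with NADPH; minus-NADPH control run. Stopped at 0, 5, 15, 30, 45 and 60 min with acetonitrile/formic acid plus internal standard. Parent remaining by UPLC-MS/MS, in triplicate.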
# Mus musculus [9] = test: Acute toxicity in C57BL/6 mouse assessed as abnormal clinical signs at […], po administered as single dose measured after 24 hrs post-injection; type: organism-based; settings: in vivo
# [10] = Cmax in C57BL/6 mouse brain at 22 mg/kg, iv administered as single dose measured 24 hrs by UPLC-MS/MS analysis; type: ADME, organism-based; design: dose 22 mg/kg, route intravenous; procedure, shortened: as §1
# [11] = biological target: T1, Amine oxidase [flavin-containing] B (Homo sapiens, UniProt P27338); test: Inhibition of human recombinant MAO-B expressed in baculovirus infected BTI-TN-5B1-4 insect cells using benzylamine as substrate preincubated for 1 hr followed by substrate addition and measured after 30 mins by resazurin dye-based fluorescence assay; type: cell-based
# T1 sequence (P27338 whole entry): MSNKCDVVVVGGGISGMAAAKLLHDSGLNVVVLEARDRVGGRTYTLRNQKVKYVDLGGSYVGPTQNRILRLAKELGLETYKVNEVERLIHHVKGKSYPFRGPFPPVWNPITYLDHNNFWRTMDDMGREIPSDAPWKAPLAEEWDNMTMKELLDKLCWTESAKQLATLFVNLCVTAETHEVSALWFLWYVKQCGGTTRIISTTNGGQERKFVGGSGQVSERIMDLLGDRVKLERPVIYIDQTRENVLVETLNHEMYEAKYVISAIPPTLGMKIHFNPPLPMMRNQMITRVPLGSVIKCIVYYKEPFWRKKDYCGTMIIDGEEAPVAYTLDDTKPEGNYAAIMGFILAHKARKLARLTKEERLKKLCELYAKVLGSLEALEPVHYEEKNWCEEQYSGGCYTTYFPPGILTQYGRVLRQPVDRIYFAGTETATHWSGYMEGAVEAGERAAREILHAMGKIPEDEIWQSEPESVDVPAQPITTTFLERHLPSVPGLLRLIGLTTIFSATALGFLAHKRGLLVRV
# P-gp (MDR1) = test: Efflux ratio of apparent permeability in MDCK2-MDR1 cells at 10 uM after 1 hr in absence of P-gp inhibitor verapamil by UPLC-MS/MS analysis; type: ADME, cell-based, Canis lupus familiaris; settings: dog, MDCK-MDR1
# Procedure, shortened: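 MDCK-WT (MEM-α/10% FBS) or MDCK-MDR1 II (DMEM/10% FBS) cells were grown 3 days on 12-well transwells. Integrity was checked by TEER and 100 μM Lucifer yellow. Cells were washed in HBSS/10 mM HEPES. Compound at 10 μM was added apically or basally, in triplicate, ±100 μM verapamil. Receiver sampled at 1 h by UPLC-MS/MS. Efflux ratio = Papp B→A / Papp A→B.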
# [12] = biological target: T2, Amine oxidase [flavin-containing] A (Homo sapiens, UniProt P21397); test: Inhibition of human recombinant MAO-A expressed in baculovirus infected BTI-TN-5B1-4 insect cells using tyramine as substrate preincubated for 1 hr followed by substrate addition and measured after 30 mins by resazurin dye-based fluorescence assay
# T2 sequence (P21397 whole entry): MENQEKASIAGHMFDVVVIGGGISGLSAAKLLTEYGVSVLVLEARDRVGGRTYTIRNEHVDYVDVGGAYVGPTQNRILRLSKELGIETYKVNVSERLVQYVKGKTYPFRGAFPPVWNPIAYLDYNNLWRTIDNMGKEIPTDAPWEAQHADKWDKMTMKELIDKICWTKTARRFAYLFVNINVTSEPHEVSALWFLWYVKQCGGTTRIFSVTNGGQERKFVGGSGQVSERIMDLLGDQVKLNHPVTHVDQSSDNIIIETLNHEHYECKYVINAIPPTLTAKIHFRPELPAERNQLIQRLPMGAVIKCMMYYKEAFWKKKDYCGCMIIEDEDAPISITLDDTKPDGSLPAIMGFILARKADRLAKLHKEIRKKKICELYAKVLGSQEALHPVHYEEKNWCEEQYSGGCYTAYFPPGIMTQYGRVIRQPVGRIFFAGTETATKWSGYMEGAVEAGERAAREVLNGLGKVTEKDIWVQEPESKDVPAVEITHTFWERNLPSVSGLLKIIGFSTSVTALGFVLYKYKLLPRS
# [13] = Metabolic stability in mouse liver microsomes assessed as parent compound remaining at 1 uM after 60 mins in presence of NADPH by UPLC-MS/MS analysis; type: ADME, microsome; settings: read-out: Stability; procedure, shortened: as §3
# Mus musculus [14] = test: Acute toxicity in C57BL/6 mouse assessed as abnormal clinical signs at […], sc administered as single dose measured after 24 hrs post-injection; type: organism-based; settings: in vivo
# [15] = Tmax in C57BL/6 mouse brain at 22 mg/kg, iv administered as single dose measured 24 hrs by UPLC-MS/MS analysis; type: ADME, organism-based
# Procedure, shortened: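 Brains weighed, portion bead-homogenised in 50 mM ammonium formate, extracted in acidified organic solvent, quantified by UPLC-MS/MS. ng/g taken as ng/mL. Tmax from noncompartmental analysis.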
# [16] = Metabolic stability in cryopreserved mouse hepatocytes assessed as parent compound remaining at 1 uM after 60 mins by UPLC-MS/MS analysis; type: ADME, cell-based, Hepatocyte; settings: read-out: Stability
# [17] = Ratio of AUClast in brain to plasma in C57BL/6 mouse at 22 mg/kg, iv administered as single dose measured 24 hrs by UPLC-MS/MS analysis; type: ADME, organism-based; procedure, shortened: as §1
# [18] = Metabolic stability in human plasma assessed as parent compound remaining at 5 uM after 4 hrs by UPLC-MS/MS analysis; type: ADME, cell-free; settings: read-out: Stability; procedure, shortened: as §2
# [19] = Tmax in C57BL/6 mouse plasma at 22 mg/kg, iv administered as single dose measured 24 hrs by UPLC-MS/MS analysis; type: ADME, organism-based
# Procedure, shortened: (§4)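 Plasma cleaned by protein precipitation with phospholipid removal, then UPLC-MS/MS in MRM mode. Tmax obtained by noncompartmental analysis.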
# [20] = AUClast in C57BL/6 mouse plasma at 20 mg/kg, iv administered as single dose measured 24 hrs by UPLC-MS/MS analysis; type: ADME, organism-based; design: dose 20 mg/kg, route intravenous, time 0 - last; procedure, shortened: as §1
# [21] = AUClast in C57BL/6 mouse brain at 20 mg/kg, iv administered as single dose measured 24 hrs by UPLC-MS/MS analysis; type: ADME, organism-based; design: dose 20 mg/kg, time 0 - last, route intravenous; procedure, shortened: as §1
# [22] = Cmax in C57BL/6 mouse brain at 20 mg/kg, iv administered as single dose measured 24 hrs by UPLC-MS/MS analysis; type: ADME, organism-based; design: dose 20 mg/kg, route intravenous; procedure, shortened: as §1
# [23] = Tmax in C57BL/6 mouse plasma at 20 mg/kg, iv administered as single dose measured 24 hrs by UPLC-MS/MS analysis; type: ADME, organism-based; procedure, shortened: as §4
# [24] = Cmax in C57BL/6 mouse plasma at 20 mg/kg, iv administered as single dose measured 24 hrs by UPLC-MS/MS analysis; type: ADME, organism-based; design: dose 20 mg/kg, route intravenous; procedure, shortened: as §1
# [25] = Ratio of AUClast in brain to plasma in C57BL/6 mouse at 20 mg/kg, iv administered as single dose measured 24 hrs by UPLC-MS/MS analysis; type: ADME, organism-based; procedure, shortened: as §1
# [26] = Tmax in C57BL/6 mouse brain at 20 mg/kg, iv administered as single dose measured 24 hrs by UPLC-MS/MS analysis; type: ADME, organism-based; procedure, shortened: as §1
# [27] = Apparent half-life of the terminal disposition phase in C57BL/6 mouse plasma at 20 mg/kg, iv administered as single dose measured 24 hrs by UPLC-MS/MS analysis; type: ADME, organism-based; settings: read-out: t1/2 lambda z (converted); procedure, shortened: as §1
smiles,measurement,setting,value
C[C@H](Cc1ccc(OCc2ccc(Cl)c(Cl)c2)cc1)N(C)CC(=O)O,half-life,[1],238 min
same,Cmax,[2],16200 ng/mL
same,"remaining at 4 h, 5 µM",[3],≥ 75%
same,Activity,Mus musculus [4],Non-Toxic
same,"efflux ratio at 1 h, 10 µM",[5],1.45
same,AUC(0-t) at 24 h,[6],7450 ng·h/mL
same,AUC(0-t) at 24 h,[7],82000 ng·h/mL
same,"remaining at 1 h, 1 µM",[8],≥ 90%
same,Activity,Mus musculus [9],Non-Toxic
same,Cmax,[10],455 ng/mL
same,pIC50,[11],6.66
same,"efflux ratio at 1 h, 10 µM",P-gp (MDR1),3.07
same,pIC50,[12],4.38
same,"remaining at 1 h, 1 µM",[13],89.5%
same,Activity,Mus musculus [14],Non-Toxic
same,Tmax,[15],4 h
same,"remaining at 1 h, 1 µM",[16],≥ 90%
same,Kp at 24 h,[17],0.09
same,"remaining at 4 h, 5 µM",[18],≥ 75%
same,Tmax,[19],5 min
C[C@H](Cc1ccc(OCc2cc(Cl)ccc2Cl)cc1)N(C)CC(=O)O,pIC50,[11],5.86
same,pIC50,[12],< 4.30
C[C@H](Cc1ccc(OCc2cccc(Cl)c2)cc1)N(C)CC(=O)O,"remaining at 4 h, 5 µM",[3],≥ 75%
same,Activity,Mus musculus [4],Non-Toxic
same,"efflux ratio at 1 h, 10 µM",[5],1.23
same,AUC(0-t) at 24 h,[20],112 µg·h/mL
same,AUC(0-t) at 24 h,[21],2280 ng·h/mL
same,"remaining at 1 h, 1 µM",[8],≥ 90%
same,Activity,Mus musculus [9],Non-Toxic
same,pIC50,[11],6.58
same,Cmax,[22],648 ng/mL
same,"efflux ratio at 1 h, 10 µM",P-gp (MDR1),1.75
same,Tmax,[23],5 min
same,pIC50,[12],< 4.30
same,"remaining at 1 h, 1 µM",[13],87.3%
same,Activity,Mus musculus [14],Non-Toxic
same,Cmax,[24],16600 ng/mL
same,"remaining at 1 h, 1 µM",[16],≥ 90%
same,"remaining at 4 h, 5 µM",[18],≥ 75%
same,Kp at 24 h,[25],0.02
same,Tmax,[26],1 h
same,half-life,[27],271 min
O=C(O)COCCN1CCN(C(c2ccccc2)c2ccc(Cl)cc2)CC1 (stereo unspecified) [CETIRIZINE],"efflux ratio at 1 h, 10 µM",[5],3
same,"efflux ratio at 1 h, 10 µM",P-gp (MDR1),4.12
C[C@H](Cc1ccc(OCc2ccccn2)cc1)N(C)CC(=O)O,pIC50,[12],< 4.30
C[C@H](Cc1ccc(OCc2ccccc2)cc1)N(C)CC(=O)O,pIC50,[11],6.05
same,pIC50,[12],< 4.30
CN(CC(=O)O)[C@H](CC#N)Cc1ccc(OCc2ccccc2)cc1,pIC50,[11],6.27
same,pIC50,[12],< 4.30
C[C@H](Cc1ccc(OCc2ccccc2C#N)cc1)N(C)CC(=O)O,pIC50,[11],4.85
same,pIC50,[12],< 4.30
C[C@H](Cc1ccc(OCc2cc(F)cc(F)c2)cc1)N(C)CC(=O)O,pIC50,[11],6.04
same,pIC50,[12],< 4.30
C[C@H](Cc1ccc(OCc2cccc([N+](=O)[O-])c2)cc1)N(C)CC(=O)O,pIC50,[11],5.36
same,pIC50,[12],< 4.30
C[C@H](Cc1ccc(OCc2ccc(C#N)cc2)cc1)N(C)CC(=O)O,pIC50,[11],5.43
same,pIC50,[12],< 4.30
C[C@H](Cc1ccc(OCc2ccccc2Cl)cc1)N(C)CC(=O)O,pIC50,[11],6.15
same,pIC50,[12],< 4.30
CN(CC(=O)O)[C@H](CO)Cc1ccc(OCc2ccccc2)cc1,pIC50,[11],5.99
same,pIC50,[12],< 4.30

# Reference: ChEMBL document CHEMBL4229446, “Development of Novel Monoamine Oxidase-B (MAO-B) Inhibitors with Reduced Blood-Brain Barrier Permeability for the Potential Management of Noncentral Nervous System (CNS) Diseases” (J Med Chem, 2018)
